{"source": "PubChem BioAssay AID651575", "about": "(The Scripps Research Institute Molecular Screening Center, 2012)", "note": "pIC50: −log10 of the molar value.", "data": [{"test_system": "Huh-7.5 HCV J6/JFH-1 infection, RT-qPCR viral RNA, 48 h", "assay": "HCV infectivity inhibition in Huh-7.5 cells, late-stage follow-up, counter-screen for HCV core dimerization inhibitor project, cell-based, RT-qPCR viral RNA, J6/JFH-1, powder samples (AID 651575)", "how_it_was_run": "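System – Huh-7.5 cells infected with HCV genotype 2a J6/JFH-1 · Probe or stimulus – J6/JFH-1 HCV co-added with compound · Incubation – 24 h infection with compound, then 48 h compound · Technique – Taqman real-time RT-qPCR of HCV RNA, Ct values · Read-out basis – IC50 from four-parameter variable-slope fit of percent inhibition, total-RNA-normalized · Replicates – triplicates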", "values": [{"compound": "Cc1ccc(Cc2c(C)nc3nc(SCC(=O)NCCN4CCOCC4)nn3c2C)cc1", "pIC50": 6.51}, {"compound": "Cc1ccc(Cc2c(C)nc3nc(SCC(=O)NCCN4CCCCCC4)nn3c2C)cc1", "pIC50": 6.72}, {"compound": "Cc1ccc(Cc2c(C)nc3nc(SCC(=O)NCCN4CCN(CCc5ccccc5)CC4)nn3c2C)cc1", "pIC50": 6.53}, {"compound": "Cc1ccc(Cc2c(C)nc3nc(SCC(=O)NCCN4CCCN(S(C)(=O)=O)CC4)nn3c2C)cc1", "pIC50": 5.91}, {"compound": "Cc1ccc(Cc2c(C)nc3nc(SCC(=O)NCCN4CCCN(S(=O)(=O)c5ccc(C)cc5)CC4)nn3c2C)cc1", "pIC50": 8.40}, {"compound": "Cc1ccc(Cc2c(C)nc3nc(SCC(=O)NCCN4CCCN(S(=O)(=O)c5ccccc5)CC4)nn3c2C)cc1", "pIC50": 6.18}, {"compound": "Cc1ccc(Cc2c(CCc3ccccc3)nc3nc(SC(Cc4ccccc4)C(=O)NCCN4CCOCC4)nn3c2C)cc1", "note": "(centres undefined)", "pIC50": 6.54}, {"compound": "Cc1ccc(Cc2c(C)nc3nc(SCC(=O)NCCN4CCN(Cc5ccc(F)cc5)CC4)nn3c2C)cc1", "pIC50": 7.49}, {"compound": "Cc1ccc(Cc2c(C)nc3nc(SCC(=O)NCCN4CCNCC4)nn3c2C)cc1", "pIC50": 8.70}]}]}
